Test results reported in ChEMBL document CHEMBL3600321, “Synthesis and antifungal evaluation of head-to-head and head-to-tail bisamidine compounds” (Bioorg Med Chem, 2015).
≈ marks a conversion by molar mass, not a printed value. Calls of active or inactive are those of the source. The rule behind the calls is not given here.

Assays:
Candida albicans [1] = assay: Fungicidal activity against Candida albicans WTBF-50 assessed as inhibition of lipid biosynthesis after 90 mins by [3H]-acetate incorporation assay; type: functional, organism-based
How it was run: (§1)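 C. albicans was grown in RPMI at 37 °C to OD600 of about 1, then mixed with 2-fold serial dilutions of compound and one 3H precursor at 10 μCi/ml final. Incubation ran 90 min at 37 °C, about one doubling. TCA precipitate was filter-collected and scintillation-counted. Each concentration was tested in triplicate. Incorporation relative to untreated control was fitted with a four-parameter curve to give the IC50.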

Candida albicans [2] = assay: Fungicidal activity against Candida albicans WTBF-50 assessed as inhibition of cell wall biosynthesis after 90 mins by [3H]-glucosamine incorporation assay; type: functional, organism-based; how it was run: as §1
Cryptococcus neoformans = assay: Antifungal activity against Cryptococcus neoformans Cn18 (Serotype C) WTBF-106 by microbroth dilution method; type: functional
How it was run: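 Microbroth dilution per the CLSI protocol, run in Sabouraud Dextrose Broth in place of RPMI. MIC values are geometric means of three independent assays.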

Nakaseomyces glabratus = assay: Antifungal activity against Candida glabrata ATCC 90030 WTBF-86 by microbroth dilution method; type: functional
How it was run: (§2)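 CLSI microbroth dilution in RPMI 1640 with L-glutamine. MIC values are geometric means of three independent assays.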

Candida albicans [3] = assay: Fungicidal activity against Candida albicans WTBF-50 assessed as inhibition of RNA biosynthesis after 90 mins by [3H]-uridine incorporation assay; type: functional, organism-based; how it was run: as §1
Candida albicans [4] = assay: Fungicidal activity against Candida albicans WTBF-50 assessed as decrease in number of viable cells at 4 x MIC measured within 4 to 24 hrs; type: functional, organism-based
How it was run: (§3)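 C. albicans was grown in RPMI at 37 °C to OD600 of about 1. […] Samples taken at intervals were serially diluted and plated on Sabouraud agar, and cfu/ml was counted.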

Candida parapsilosis = assay: Antifungal activity against Candida parapsilosis ATCC 90018 WTBF-88 by microbroth dilution method; type: functional; settings: Lodderomyces parapsilosis; how it was run: as §2
Candida albicans [5] = assay: Fungicidal activity against Candida albicans WTBF-50 assessed as inhibition of protein biosynthesis after 90 mins by [3H]-leucine incorporation assay; type: functional, organism-based; how it was run: as §1
Candida albicans [6] = assay: Fungicidal activity against Candida albicans WTBF-50 assessed as inhibition of DNA and RNA biosynthesis after 90 mins by [3H]-adenine incorporation assay; type: functional, organism-based; how it was run: as §1
Candida albicans [7] = assay: Fungicidal activity against Candida albicans WTBF-50 assessed as log10 reduction in CFU/ml at 4 x MIC measured within 4 hrs; type: functional; how it was run: as §3
Candida albicans [8] = assay: Fungicidal activity against Candida albicans WTBF-50 assessed as log10 reduction in CFU/ml at 1 x MIC measured within 24 hrs; type: functional; how it was run: as §3
Pichia kudriavzevii = assay: Antifungal activity against Candida krusei WTBF-51 by microbroth dilution method; type: functional
Candida albicans [9] = assay: Ratio of IC50 for inhibition of RNA biosynthesis in Candida albicans WTBF-50 by [3H]-uridine incorporation assay to IC50 for inhibition of DNA and RNA biosynthesis in Candida albicans WTBF-50 by [3H]-adenine incorporation assay; type: functional
How it was run: (§4)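 The ratio was formed from IC50 values of the 3H-precursor incorporation assay: C. albicans at OD600 of about 1 in RPMI, serial compound dilutions, 10 μCi/ml final label, 90 min at 37 °C. TCA precipitate was scintillation-counted, triplicates were run, and IC50 came from a four-parameter fit.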

[10] = Metabolic stability in liver microsomes (unknown origin); type: ADME
Candida albicans [11] = assay: Fungicidal activity against Candida albicans WTBF-50 assessed as log10 reduction in CFU/ml at 2 x MIC measured within 24 hrs; type: functional; how it was run: as §3
Candida albicans [12] = assay: Fungicidal activity against Candida albicans WTBF-50 assessed as decrease in number of viable cells measured within 4 to 24 hrs; type: functional, organism-based; how it was run: as §3
Candida albicans [13] = assay: Antifungal activity against Candida albicans WTBF-50 by microbroth dilution method; type: functional; how it was run: as §2
Candida albicans [14] = assay: Ratio of IC50 for inhibition of cell wall biosynthesis in Candida albicans WTBF-50 by [3H]-glucosamine incorporation assay to IC50 for inhibition of DNA and RNA biosynthesis in Candida albicans WTBF-50 by [3H]-adenine incorporation assay; type: functional; how it was run: as §4
HeLa = assay: Cytotoxicity against human HeLa cells assessed as cell viability after 72 hrs by MTS assay; type: cell-based
Candida albicans [15] = assay: Fungicidal activity against Candida albicans WTBF-50 assessed as log10 reduction in CFU/ml at 1 x MIC measured within 4 hrs; type: functional; how it was run: as §3
Candida albicans [16] = assay: Binding affinity to DNA in Candida albicans WTBF-50 at 4 x MIC after 30 mins by Syto9 dye-based fluorescence microscope with DAPI filter analysis
How it was run: (§5)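 An exponential C. albicans culture was treated for 30 min with bisamidine at 4× MIC or with 33 μM Syto9. Fluorescence microscopy used the DAPI channel for the bisamidine and the GFP channel for Syto9, at 400× magnification.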

Candida albicans [17] = assay: Binding affinity to DNA in Candida albicans WTBF-50 at 4 x MIC after 30 mins by Syto9 dye-based fluorescence microscope with GFP filter analysis; how it was run: as §5

With `C[C@@H]1[C@H](O)[C@@H](C)/C=C/C=C/C=C/C=C/C=C/C=C/C=C/[C@H](O[C@@H]2O[C@H](C)[C@@H](O)[C@H](N)[C@@H]2O)C[C@@H]2O[C@](O)(C[C@@H](O)C[C@@H](O)[C@H](O)CC[C@@H](O)C[C@@H](O)CC(=O)O[C@H]1C)C[C@H](O)[C@H]2C(=O)O` [AMPHOTERICIN B] as the compound, how does the IC50 (Candida albicans [1]) read?
The IC50 was 0.036 µg/mL (≈ 0.039 µM).

And the IC50 (Candida albicans [2])?
The IC50 was 0.043 µg/mL (≈ 0.0465 µM).

And the MIC (Cryptococcus neoformans)?
The MIC was 32 µg/mL (≈ 34.6 µM).

And the MIC (Nakaseomyces glabratus)?
Its MIC is 0.25 µg/mL (≈ 0.271 µM).

What about the IC50 (Candida albicans [3]) of the same compound?
The IC50 was 0.014 µg/mL (≈ 0.0152 µM).

And the Activity (Candida albicans [4])?
Its Activity is “Active”.

And the MIC (Candida parapsilosis)?
Its MIC is 0.31 µg/mL (≈ 0.335 µM).

And the IC50 (Candida albicans [5])?
Its IC50 is 0.052 µg/mL (≈ 0.0563 µM).

And the IC50 (Candida albicans [6])?
The IC50 was 0.038 µg/mL (≈ 0.0411 µM).

What does the source list for `CC(=O)O.c1cc2cc(-c3ccc(-c4c[nH]c5cc(C6=NCCCN6)ccc45)cc3)[nH]c2cc1C1=NCCCN1`?
Activity (Candida albicans [7]): >3 log10CFU/ml; IC50 (Candida albicans [1]): ≥ 2 µg/mL; IC50 (Candida albicans [2]): 0.87 µg/mL; Activity (Candida albicans [8]): 1 log10CFU/ml; MIC (Cryptococcus neoformans): 0.98 µg/mL; MIC (Pichia kudriavzevii): 0.25 µg/mL; MIC (Nakaseomyces glabratus): 0.06 µg/mL; IC50 (Candida albicans [3]): 0.56 µg/mL; Ratio IC50 (Candida albicans [9]): 30; MIC (Candida parapsilosis): 0.16 µg/mL; Stability [10]: Stable; Activity (Candida albicans [11]): 4 log10CFU/ml; Activity (Candida albicans [12]): Dose-dependent effect; MIC (Candida albicans [13]): 0.25 µg/mL; Ratio IC50 (Candida albicans [14]): 43.5; CC50 (HeLa): 2.4 µg/mL; IC50 (Candida albicans [5]): 0.86 µg/mL; IC50 (Candida albicans [6]): 0.02 µg/mL

With `O=C(O)C(F)(F)F.c1cc2cc(-c3ccc(-c4cc5ccc(C6=NCCCN6)cc5[nH]4)cc3)[nH]c2cc1C1=NCCCN1` as the compound, how does the Activity (Candida albicans [7]) read?
Its Activity is greater than 3 log10CFU/ml.

And the IC50 (Candida albicans [1])?
The IC50 was no less than 2 µg/mL.

What about the IC50 (Candida albicans [2]) of the same compound?
The IC50 was 0.59 µg/mL.

And the MIC (Cryptococcus neoformans)?
Its MIC is 0.08 µg/mL.

What about the MIC (Pichia kudriavzevii) of the same compound?
Its MIC is 0.13 µg/mL.

What about the MIC (Nakaseomyces glabratus) of the same compound?
The MIC was 0.06 µg/mL.

And the IC50 (Candida albicans [3])?
The IC50 was 0.32 µg/mL.

What about the “Ratio IC50” value (Candida albicans [9]) of the same compound?
Its value is 30.

What about the Activity (Candida albicans [15]) of the same compound?
Its Activity is 3 log10CFU/ml.

And the MIC (Candida parapsilosis)?
Its MIC is 0.1 µg/mL.

What about the Stability [10] of the same compound?
Its Stability is “Stable”.

And the Activity (Candida albicans [12])?
The Activity was “Dose-dependent effect”.

And the MIC (Candida albicans [13])?
Its MIC is 0.25 µg/mL.

What about the Ratio IC50 (Candida albicans [14]) of the same compound?
Its Ratio IC50 is 59.

And the CC50 (HeLa)?
Its CC50 is 4 µg/mL.

What about the IC50 (Candida albicans [5]) of the same compound?
The IC50 was 0.59 µg/mL.

What about the IC50 (Candida albicans [6]) of the same compound?
Its IC50 is 0.01 µg/mL.

For `CC(=O)O.c1cc2cc(-c3ccc(-c4ccc5cc(C6=NCCCN6)oc5c4)cc3)[nH]c2cc1C1=NCCCN1`, which Activity (Candida albicans [7]) is on record?
The Activity was greater than 3 log10CFU/ml.

What about the MIC (Cryptococcus neoformans) of the same compound?
Its MIC is 0.13 µg/mL.

And the MIC (Pichia kudriavzevii)?
Its MIC is 0.5 µg/mL.

And the MIC (Nakaseomyces glabratus)?
The MIC was 0.06 µg/mL.

And the MIC (Candida parapsilosis)?
The MIC was 0.13 µg/mL.

And the Stability [10]?
Its Stability is “Stable”.

What about the Activity (Candida albicans [12]) of the same compound?
Its Activity is “Dose-dependent effect”.

And the MIC (Candida albicans [13])?
Its MIC is 0.25 µg/mL.

And the CC50 (HeLa)?
Its CC50 is 1.5 µg/mL.

What does the source list for `O=C(O)C(F)(F)F.c1cc2cc(-c3ccc(-c4cc5ccc(C6=NCCN6)cc5[nH]4)cc3)[nH]c2cc1C1=NCCN1`?
MIC (Cryptococcus neoformans): 2 µg/mL; Activity (Candida albicans [16]): Active; MIC (Pichia kudriavzevii): 4 µg/mL; MIC (Nakaseomyces glabratus): 0.25 µg/mL; Activity (Candida albicans [17]): Active; MIC (Candida parapsilosis): 0.63 µg/mL; Stability [10]: Stable; MIC (Candida albicans [13]): 10.1 µg/mL; CC50 (HeLa): 32.5 µg/mL
